High-throughput results (PubChem BioAssay)
DENV2 CPE rescue: protects cells from dengue virus 2 cytopathic effect; DENV2-infected cells, cytopathic effect rescue, plate reader; CPE inhibition, % at 9.99 µM; 350,000 tested, 1.7% active; in the data active = CPE inhibition above about 20%, passing the limit was not always enough; inconclusive = no clear call, values can overlap the other calls; tested in BHK-21 cells
E-selectin induc: E-selectin induction on HUVECs | AID 686992 | HUVEC E-selectin immunofluorescence imaging; normalized: neutral wells 0, TNF-alpha wells 100 | 260,000 tested, 0.37% active | P16581 | activation, % at 7.58 µM;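 active = mean E-selectin-positive cell signal at least 10% of the positive control, reached in at least 60% of replicates, without over 20% cell loss; inconclusive = no rule given, readout overlaps actives, possibly toxicity-flagged; inactive = the rest, including those meeting only one limit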
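Read-out basis: % PE-positive cells; Test system: HUVEC primary endothelial cells; Technique: immunofluorescence imaging; Dosing: single-point compound dose.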
ERAP1 HTS inh: ERAP1 (human) enzyme inhibition | Q9NZ08 | recombinant ERAP1, Leu-AMC fluorescence, 60 min | inhibition, % at 10.7 µM | 340,000 tested, 0.15% active;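 active = mean replicate inhibition of at least 30%, or all replicates individually reaching that 30% level; inactive = mean below 30% and not every replicate reaching it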
FGF22 binding: FGF22 (human) thermal shift binding; Q9HCT0; recombinant FGF22 thermal shift, SYPRO orange fluorescence; percent of sucrose octasulfate shift, DMSO zero; activity (Tm shift, normalised), % at 9.99 µM; 340,000 tested, 1.5% active; AID 651658;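 active = mean Tm shift, scaled 0 neutral to 100 positive control, at about 1.3% or above, every replicate too, limit read from the data; inconclusive = no clear call, values can overlap the other calls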
CFTR F508del cor: correctors of CFTR F508del function in bronchial epithelial cells. activity (quench increase), % at 7.58 µM. CFBE cells, YFP halide quenching; stimulated with forskolin plus potentiator P3; % fluorescence drop versus neutral controls. 350,000 tested, 0.36% active. AID 720511;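 active = mean added fluorescence quench of at least 8% versus neutral control, with both replicates also reaching 8%; inconclusive = only one of the mean or replicate conditions met; inactive = mean below 8% and not both replicates reaching 8%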;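 also: cells transiently co-express mutant CFTR-F508del with the halide-sensitive YFP; corrector assay measuring rescue of mutant channel to the surface after 24 h compound exposure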
A number is an active result; i = inactive; ? = inconclusive; nt = no result given; ! = not active in a repeat. This is a sample that favours compounds with a hit; in the whole collection about 3.7% have one here.

SMILES	DENV2 CPE rescue	E-selectin induc	ERAP1 HTS inh	FGF22 binding	CFTR F508del cor
CCC(=O)Nc1ccc2c(c1)C(=O)N(C)[C@@H]1CC[C@@H](CC(=O)N[C@H](C)c3ccccc3)O[C@H]1CO2	i	i	i	i	i
O=C(N[C@H]1CC[C@H](CCn2cc(Cc3ccccc3)nn2)O[C@H]1CO)c1ccccn1	i	i	i	i	i
C[C@H](CO)N1C[C@H](C)[C@H](CN(C)Cc2ccncc2)Oc2c(NS(=O)(=O)c3ccccc3)cccc2C1=O	i	i	i	i	i
CCC(=O)Nc1ccc2c(c1)C(=O)N(C)[C@@H]1CC[C@H](CC(=O)N[C@@H](C)c3ccccc3)O[C@H]1CO2	62.2	i	i	i	i
C[C@H](CO)N1C[C@H](C)[C@H](CN(C)C(=O)NC2CCCCC2)Oc2ccc(NC(=O)CCCCCC(=O)Nc3ccccc3N)cc2CC1=O	i	i	i	i	i
Cc1ccc(OCc2ccc(Br)cc2)c([N+](=O)[O-])n1	i	nt	i	45	i
OCCN(CC(O)COc1ccccc1)CC(O)Cn1ccc2ccccc21 (stereo not drawn)	i	nt	i	i	i
CC(C)CC#Cc1ccc([C@H]2[C@H]3CN(C(=O)Cc4ccccc4)CC(=O)N3[C@H]2CO)cc1	i	i	i	nt	i
O=C(Nc1ccccc1)C1=C[C@H](c2csc3ccccc23)C[C@H](OCCCCO)O1	20!	i	i	i	i
CC(C)C[C@H]1CN([C@@H](Cc2ccc(O)cc2)CN2CCC[C@@H]2CN2C(=O)C(=O)NC[C@@H]2Cc2ccccc2)C(=O)C(=O)N1CC1CCCCCC1	?	i	i	i	i
CC(=O)N(C)C[C@H]1Oc2ncc(C#Cc3ccccc3)cc2C(=O)N([C@H](C)CO)C[C@H]1C	48	i	i	i	i
Cc1c(C(=O)NCc2cccc(C(F)(F)F)c2)sc(=O)n1Cc1ccc(F)cc1	i	nt	nt	i	i
CC(=O)N1[C@@H]2c3ccc(-c4ccccc4)c(=O)n3C[C@H]1[C@H](CO)[C@H]2C(=O)Nc1ccccc1	48	i	i	i	nt
CC1CCC(C(C)C)C(OC(=O)Cn2nnc3c(cnn3-c3ccccc3)c2=O)C1 (stereo not drawn)	i	i	i	i	i
O=C(CSc1nccn1Cc1ccco1)Nc1ccccc1F	i	i	i	i	i
Cc1ccc(S(=O)(=O)Nc2ccc3c(c2)C(=O)N([C@@H](C)CO)C[C@H](C)[C@@H](CN(C)C(=O)c2ccccc2)OCCCC[C@@H](C)O3)cc1	i	nt	i	nt	i
COc1ccc2ccccc2c1/C=N/NC(=O)c1cccc(Br)c1	i	nt	i	i	nt
CCOC(=O)C(=O)C1=CN(Cc2ccccc2)C=C(C#N)C1	i	52	i	i	i
CN(C)CC(=O)N1[C@H](CO)[C@@H](c2ccccc2)C12CN(CC1CCOCC1)C2	20	i	i	i	i
CCCCn1nc(NC(=O)CCC)c2cc3cc(OC)ccc3nc21	i	nt	i	i	i
C[C@H](O)C#Cc1cnc2c(c1)C(=O)N([C@@H](C)CO)C[C@H](C)[C@H](CN(C)C(=O)CC1CC1)O2	i	i	i	i	i
Cc1noc(C)c1NC(=O)Nc1cccc2c1O[C@@H](CN(C)C(=O)NC1CCCCC1)[C@@H](C)CN([C@H](C)CO)C2=O	i	i	i	i	i
C[C@@H]1CN([C@@H](C)CO)C(=O)CCCn2nncc2CO[C@@H]1CN(C)CC1CCCCC1	59	i	i	i	i
C[C@H](CO)N1C[C@H](C)[C@@H](CN(C)Cc2ccc(Oc3ccccc3)cc2)Oc2ccc(NC(=O)Cn3cnnn3)cc2C1=O	i	i	i	i	i
COc1ccc(-c2ccc(C3[C@H]4CNC[C@@H]3N4C(=O)Nc3ccccc3F)cc2)cc1 (stereo partly drawn)	26!	i	i	nt	i
SMILES	DENV2 CPE rescue	E-selectin induc	ERAP1 HTS inh	FGF22 binding	CFTR F508del cor
CCN1CCN(c2ncnc3c2cnn3-c2ccc(Cl)cc2)CC1	50.5	i	i	i	i
COCCNC(=O)C[C@H]1C[C@H]2c3cc(NC(=O)CC4CC4)ccc3O[C@H]2[C@@H](CO)O1	i	i	i	i	i
C[C@@H]1CN([C@H](C)CO)C(=O)Cc2cc(NS(=O)(=O)c3cn(C)cn3)ccc2O[C@@H]1CN(C)CC1CCCCC1	34	i	i	i	i
C[C@@H]1CCCCO[C@H](CN(C)C(=O)Nc2ccccc2)[C@@H](C)CN([C@H](C)CO)C(=O)c2cc(NS(=O)(=O)c3cn(C)cn3)ccc2O1	45!	i	i	i	i
CC(=O)c1ccc(OC2(C)CCN(Cc3ccc4ccccc4c3)C2)cc1 (stereo not drawn)	116.8	nt	i	i	i
CC(=O)N1CC2(C1)[C@H](c1ccccc1)[C@@H](CO)N2Cc1ccccc1	24	i	i	i	i
On1nnc2ccc(C(F)(F)F)cc21	i	i	i	43.5	i
CN1C(=O)c2cc(NC(=O)c3cccc(F)c3)ccc2OC[C@H]2O[C@@H](CC(=O)NCc3ccccc3Cl)CC[C@H]21	i	i	i	1.6	i
COc1cccc(-c2cnc3c(c2)C(=O)N([C@H](C)CO)C[C@H](C)[C@H](CN(C)C)O3)c1	i	i	i	i	i
OCc1ccccc1OCCCN1CCC(Cc2ccccc2)CC1	i	nt	i	i	i
Cc1cccc(C)c1NC(=O)CN1CCN(C(=O)c2cc(C3CC3)nn2-c2ccccc2)CC1	81	i	i	i	i
CCc1nc(CN2CCCC(C(=O)c3ccc4c5c(cccc35)CC4)C2)c(C)[nH]1 (stereo not drawn)	i	nt	i	43.5	i
C[C@H]1CN([C@@H](C)CO)C(=O)Cc2cc(NC(=O)Cc3cn(C)c4ccccc34)ccc2O[C@@H]1CN(C)S(=O)(=O)c1ccc(Cl)cc1	nt	i	nt	nt	i
C[C@@H]1CN([C@H](C)CO)C(=O)c2cc(C#CCN(C)C)cnc2O[C@@H]1CN(C)C(=O)c1cccnc1	?	i	i	i	i
O=C(CSc1nc2ccccc2c(=O)n1-c1ccccc1Cl)Nc1cccc(S(=O)(=O)N2CCOCC2)c1	63	nt	i	i	i
COC(=O)c1ccccc1NC(=O)CNc1cc(OC)c(OC)cc1C	i	nt	i	i	i
C[C@@H]1CCCCO[C@H](CN(C)C(=O)Nc2ccccc2)[C@@H](C)CN([C@@H](C)CO)C(=O)c2cc(NS(=O)(=O)c3cccs3)ccc2O1	i	nt	i	i	i
CC=Cc1ccc2n(c1=O)C[C@@H]1[C@@H](CO)[C@H](C(=O)NCCC)[C@H]2N1Cc1ccccc1 (mixture of isomers)	i	i	i	i	i
COC(=O)C[C@H]1CC[C@@H]2[C@@H](COc3ccc(NC(=O)c4cccc(F)c4)cc3C(=O)N2C)O1	i	i	i	i	i
CCC[N+]1(CC#CC2(O)CCCCC2)CCOCC1	i	nt	85	i	i
CC(C)NC(=O)N(C)C[C@H]1Oc2ccc(NS(=O)(=O)c3ccc(Cl)cc3)cc2C(=O)N([C@H](C)CO)C[C@@H]1C	i	i	i	i	i
C[C@H](CO)N1C[C@H](C)[C@@H](CN(C)C(=O)NC2CCCCC2)Oc2cc(C#Cc3cccc(F)c3)ccc2S1(=O)=O	nt	i	nt	nt	i
Cc1noc(C)c1S(=O)(=O)Nc1ccc2c(c1)C(=O)N([C@H](C)CO)C[C@@H](C)[C@@H](CN(C)Cc1ccc(Cl)c(Cl)c1)O2	i	nt	i	i	i
C[C@H]1CN([C@@H](C)CO)C(=O)Cc2cc(NC(=O)NC3CCCCC3)ccc2O[C@H]1CN(C)Cc1ccncc1	i	i	i	i	i
CCCC(=O)Nc1ccc2c(c1)C(=O)N(C)C[C@@H](OC)[C@@H](C)CN(CCC(F)(F)F)[C@H](C)CO2	i	i	i	i	i
COc1ccc(CNC(=O)CN(C(=O)c2csnn2)c2ccc3c(c2)OCCO3)cc1	i	i	i	i	i
